Laboratory results reported in ChEMBL document CHEMBL3593164, “Rational Design and Synthesis of Thioridazine Analogues as Enhancers of the Antituberculosis Therapy” (J Med Chem, 2015).
≈ marks a conversion by molar mass, not a printed value. Calls of active or inactive are those of the source. The rule behind the calls is not given here.

Assays:
[1] = system: Mycolicibacterium smegmatis; test: Antimycobacterial activity against Mycobacterium smegmatis MC2 155 after 3 days by broth microdilution method; format: functional; conditions: str. MC2 155, 72 h
Method in brief: (§1)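 Growth inhibition of M. smegmatis mc²155 (ATCC700084) or M. tuberculosis H37Rv (ATCC27294) determined by broth microdilution; MIC in µg/mL. Where no exact MIC was reachable, the highest concentration technically testable is reported as a lower bound.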

PBMC = test: Cytotoxicity against human PBMC assessed as cell viability after 3 days by AlamarBlue assay; format: cell-based; conditions: 72 h
[2] = system: Mycolicibacterium smegmatis MC2 155
[3] = system: Mycobacterium tuberculosis; test: Antimycobacterial activity against Mycobacterium tuberculosis H37Rv infected in human monocyte-derived macrophages assessed as reduction of colony forming unit at 16 ug/ml after 3 weeks by broth microdilution method in presence of 0.05 ug/ml of isoniazid; format: functional, organism-based
Method in brief: (§2)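 Human monocyte-derived macrophages infected with M. tuberculosis H37Rv; each compound added at a concentration giving ≥90% macrophage viability over 3 days of treatment, alone or combined with INH or RIF at a non-antibiotic inhibitory concentration. The read-out was intracellular killing.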

[4] = system: Mycobacterium tuberculosis; test: Antimycobacterial activity against Mycobacterium tuberculosis H37Rv infected in human monocyte-derived macrophages assessed as reduction of colony forming unit at 16 ug/ml after 3 weeks by broth microdilution method in presence of 0.5 ug/ml of rifampin; format: functional, organism-based; method in brief: as §2
[5] = system: Mycobacterium tuberculosis; test: Antimycobacterial activity against Mycobacterium tuberculosis H37Rv infected in human monocyte-derived macrophages assessed as reduction of colony forming unit at 0.078 ug/ml after 3 weeks by broth microdilution method in presence of 0.05 ug/ml of isoniazid; format: functional, organism-based; method in brief: as §2
[6] = system: Mycobacterium tuberculosis; test: Antimycobacterial activity against Mycobacterium tuberculosis H37Rv infected in human monocyte-derived macrophages assessed as reduction of colony forming unit at 0.078 ug/ml after 3 weeks by broth microdilution method in presence of 0.5 ug/ml of rifampin; format: functional, organism-based; method in brief: as §2
[7] = system: Mycobacterium tuberculosis; test: Antimycobacterial activity against Mycobacterium tuberculosis H37Rv infected in human monocyte-derived macrophages assessed as reduction of colony forming unit at 1.25 ug/ml after 3 weeks by broth microdilution method in presence of 0.05 ug/ml of isoniazid; format: functional, organism-based; method in brief: as §2
[8] = system: Mycobacterium tuberculosis; test: Antimycobacterial activity against Mycobacterium tuberculosis H37Rv infected in human monocyte-derived macrophages assessed as reduction of colony forming unit at 1.25 ug/ml after 3 weeks by broth microdilution method in presence of 0.5 ug/ml of rifampin; format: functional, organism-based; method in brief: as §2
[9] = system: Mycobacterium tuberculosis; test: Antimycobacterial activity against Mycobacterium tuberculosis H37Rv infected in human monocyte-derived macrophages assessed as reduction of colony forming unit at 40 ug/ml after 3 weeks by broth microdilution method in presence of 0.05 ug/ml of isoniazid; format: functional, organism-based; method in brief: as §2
[10] = system: Mycobacterium tuberculosis; test: Antimycobacterial activity against Mycobacterium tuberculosis H37Rv infected in human monocyte-derived macrophages assessed as reduction of colony forming unit at 40 ug/ml after 3 weeks by broth microdilution method in presence of 0.5 ug/ml of rifampin; format: functional, organism-based; method in brief: as §2
[11] = system: Mycobacterium tuberculosis; test: Antimycobacterial activity against Mycobacterium tuberculosis H37Rv infected in human monocyte-derived macrophages assessed as reduction of colony forming unit at 16 ug/ml after 3 weeks by broth microdilution method; format: functional, organism-based; method in brief: as §2
[12] = system: Mycobacterium tuberculosis; test: Antimycobacterial activity against Mycobacterium tuberculosis H37Rv infected in human monocyte-derived macrophages assessed as reduction of colony forming unit at 0.078 ug/ml after 3 weeks by broth microdilution method; format: functional, organism-based; method in brief: as §2
[13] = system: Mycobacterium tuberculosis; test: Antimycobacterial activity against Mycobacterium tuberculosis H37Rv infected in human monocyte-derived macrophages assessed as reduction of colony forming unit at 1.25 ug/ml after 3 weeks by broth microdilution method; format: functional, organism-based; method in brief: as §2
[14] = system: Mycobacterium tuberculosis; test: Antimycobacterial activity against Mycobacterium tuberculosis H37Rv infected in human monocyte-derived macrophages assessed as reduction of colony forming unit at 40 ug/ml after 3 weeks by broth microdilution method; format: functional, organism-based; method in brief: as §2
[15] = system: Mycobacterium tuberculosis; test: Antimycobacterial activity against Mycobacterium tuberculosis H37Rv after 3 days by broth microdilution method; format: functional; conditions: 72 h; method in brief: as §1
[16] = Ratio of thioridazine IC50 to compound IC50 for human PBMC; format: ADME, cell-based; conditions: PBMC (peripheral blood mononuclear cells), read-out: Ratio IC50

Compound: CN1CCCCC1CCn1c2ccccc2c(=O)c2ccccc21 (configuration not stated)
- MIC [1]: 64 µg/mL (≈ 200 µM)
- IC50 (PBMC): 2.37 µM
- RFU [2]: 0.94

Compound: c1ccc(CCn2c3ccccc3c3ccccc32)nc1
- MIC [1]: > 64 µg/mL
- RFU [2]: -0.17

Compound: c1ccc2c(c1)c1ccccc1n2CCN1CCCCC1
- MIC [1]: > 256 µg/mL
- RFU [2]: 0.08

Compound: CN1CCCCC1CCn1c(C(=O)NC23CC4CC(CC(C4)C2)C3)cc2cc(Cl)ccc21 (mixture of isomers)
- MIC [1]: > 256 µg/mL
- RFU [2]: 0.17

Compound: COc1ccc(C(C#N)(CCC2CCCCN2C)C(C)C)cc1OC (mixture of isomers)
- MIC [1]: > 256 µg/mL
- RFU [2]: 0.72

Compound: Cc1c(Cc2ccccc2)c(=O)n2c3ccccc3n(CCC3CCCCN3C)c2c1C#N (racemic)
- MIC [1]: > 64 µg/mL
- RFU [2]: 0.66

Compound: COc1ccc(N(CCC2CCCCN2C)C(C)C)cc1OC (racemic)
- Activity [3]: Active
- Activity [4]: Active
- Activity [5]: Active
- Activity [6]: Active
- Activity [7]: Active
- Activity [8]: Active
- Activity [9]: Active
- Activity [10]: Active
- Activity [11]: Active
- Activity [12]: Active
- Activity [13]: Active
- Activity [14]: Active
- MIC [1]: > 256 µg/mL
- IC50 (PBMC): 265 µM
- MIC [15]: > 256 µg/mL
- RFU [2]: 1.17

Compound: CN1CCCCC1CCn1c2ccccc2c2ccccc21 (racemic)
- Activity [3]: Active
- Activity [4]: Active
- Activity [5]: Active
- Activity [6]: Active
- Activity [7]: Active
- Activity [8]: Active
- Activity [9]: Active
- Activity [10]: Active
- Activity [11]: Active
- Activity [12]: Active
- Activity [13]: Active
- Activity [14]: Active
- MIC [1]: 256 µg/mL (≈ 875 µM)
- IC50 (PBMC): 30 µM
- selectivity ratio [16]: 2
- MIC [15]: 128 µg/mL (≈ 438 µM)
- RFU [2]: 0.95

Compound: CN1CCCCC1CCn1ccc2ccc(Br)cc21 (racemic)
- Activity [3]: Active
- Activity [4]: Active
- Activity [5]: Active
- Activity [6]: Active
- Activity [7]: Active
- Activity [8]: Active
- Activity [9]: Active
- Activity [10]: Active
- Activity [11]: Active
- Activity [12]: Active
- Activity [13]: Active
- Activity [14]: Active
- MIC [1]: 64 µg/mL (≈ 199 µM)
- IC50 (PBMC): 32.5 µM
- selectivity ratio [16]: 2
- MIC [15]: > 256 µg/mL
- RFU [2]: 0.81

Compound: CN1CCCCC1CCn1cnc2ccccc21 (racemic)
- Activity [3]: Active
- Activity [4]: Active
- Activity [5]: Active
- Activity [6]: Active
- Activity [7]: Active
- Activity [8]: Active
- Activity [9]: Active
- Activity [10]: Active
- Activity [11]: Active
- Activity [12]: Active
- Activity [13]: Active
- Activity [14]: Active
- MIC [1]: > 256 µg/mL
- IC50 (PBMC): 702 µM
- MIC [15]: > 256 µg/mL
- RFU [2]: 15.3

Compound: CN1CCCCC1CCN(c1ccccc1)c1ccccc1 (racemic)
- MIC [1]: > 64 µg/mL
- RFU [2]: 0.61

Compound: COc1ccc(N(CCC2CCCCN2C)c2ccccc2)cc1OC (racemic)
- MIC [1]: 256 µg/mL (≈ 722 µM)
- RFU [2]: 0.76

Compound: CN1CCCCC1CCN1CCCC1 (racemic)
- MIC [1]: > 256 µg/mL
- RFU [2]: 0.39

Compound: CSc1ccc2c(c1)N(CCC1CCCCN1C)c1ccccc1S2 (configuration not stated) [THIORIDAZINE]
- MIC [1]: 30 µg/mL (≈ 81 µM)
- IC50 (PBMC): 13.8 µM
- MIC [15]: 15 µg/mL (≈ 40.5 µM)
- RFU [2]: 0.82

Compound: COc1ccc(CCN(C)CCCC(C#N)(c2ccc(OC)c(OC)c2)C(C)C)cc1OC (configuration not stated) [VERAPAMIL]
- MIC [1]: 800 µg/mL (≈ 1760 µM)
- IC50 (PBMC): 117 µM
- MIC [15]: 512 µg/mL (≈ 1130 µM)
